In ChEMBL document CHEMBL3102739, “Synthesis and antiproliferative activity of conformationally restricted 1,2,3-triazole analogues of combretastatins in the sea urchin embryo model and against human cancer cell lines” (Bioorg Med Chem, 2014):

Experiments:
NCI-H23 = assay: Growth inhibition of human NCI-H23 cells after 48 hrs by SRB assay; type: functional; conditions: NCI-H23, 48 h
SW-620 = assay: Growth inhibition of human SW620 cells after 48 hrs by SRB assay; type: functional; conditions: SW-620, 48 h
Paracentrotus lividus [1] = assay: Antimitotic activity against sea urchin embryo free-swimming blastula model assessed as embryo spinning compound treated at 8 to 10 hrs post-fertilization measured after 0.25 to 20 hrs; type: functional, Blastula stage
[2] = Growth inhibition of human Hs578T cells after 48 hrs by SRB assay; type: functional; conditions: Hs-578T
LOX IMVI = assay: Growth inhibition of human LOXIMVI cells after 48 hrs by SRB assay; type: functional
[3] = Growth inhibition of human HCC2998 cells after 48 hrs by SRB assay; type: functional; conditions: HCC 2998, 48 h
NCI-H460 = assay: Growth inhibition of human NCI-H460 cells after 48 hrs by SRB assay; type: functional; conditions: NCI-H460, 48 h
SNB-75 = assay: Growth inhibition of human SNB75 cells after 48 hrs by SRB assay; type: functional; conditions: SNB-75, 48 h
SR = assay: Growth inhibition of human SR cells after 48 hrs by SRB assay; type: functional
SK-MEL-2 = assay: Growth inhibition of human SK-MEL-2 cells after 48 hrs by SRB assay; type: functional; conditions: SK-MEL-2, 48 h
ACHN = assay: Growth inhibition of human ACHN cells after 48 hrs by SRB assay; type: functional
SF-295 = assay: Growth inhibition of human SF295 cells after 48 hrs by SRB assay; type: functional; conditions: SF-295, 48 h
SN12C = assay: Growth inhibition of human SN12C cells after 48 hrs by SRB assay; type: functional
HCT-15 = assay: Growth inhibition of human HCT15 cells after 48 hrs by SRB assay; type: functional; conditions: HCT-15, 48 h
[4] = Growth inhibition of human NCI-ADR-RES cells after 48 hrs by SRB assay; type: functional
MDA-MB-231 = assay: Growth inhibition of human MDA-MB-231 cells after 48 hrs by SRB assay; type: functional; conditions: MDA-MB-231, 48 h
HCT-116 = assay: Growth inhibition of human HCT116 cells after 48 hrs by SRB assay; type: functional; conditions: HCT-116, 48 h
[5] = Growth inhibition of human SF539 cells after 48 hrs by SRB assay; type: functional; conditions: SF-539, 48 h
SK-OV-3 = assay: Growth inhibition of human SKOV3 cells after 48 hrs by SRB assay; type: functional; conditions: SK-OV-3, 48 h
COLO 205 = assay: Growth inhibition of human COLO205 cells after 48 hrs by SRB assay; type: functional; conditions: COLO 205, 48 h
[6] = Growth inhibition of human UACC257 cells after 48 hrs by SRB assay; type: functional; conditions: UACC-257, 48 h
UACC-62 = assay: Growth inhibition of human UACC62 cells after 48 hrs by SRB assay; type: functional; conditions: UACC-62, 48 h
BT-549 = assay: Growth inhibition of human BT549 cells after 48 hrs by SRB assay; type: functional; conditions: BT-549, 48 h
MDA-MB-435 = assay: Growth inhibition of human MDA-MB-435 cells after 48 hrs by SRB assay; type: functional; conditions: MDA-MB-435, 48 h
SNB-19 = assay: Growth inhibition of human SNB19 cells after 48 hrs by SRB assay; type: functional; conditions: SNB-19, 48 h
TK-10 = assay: Growth inhibition of human TK10 cells after 48 hrs by SRB assay; type: functional; conditions: TK-10, 48 h
PC-3 = assay: Growth inhibition of human PC3 cells after 48 hrs by SRB assay; type: functional; conditions: PC-3, 48 h
[7] = Growth inhibition of human EKVX cells after 48 hrs by SRB assay; type: functional
Paracentrotus lividus [8] = assay: Antimitotic activity against sea urchin embryo model assessed as cleavage arrest of fertilized egg compound treated at 8 to 20 mins post-fertilization and 45 to 55 mins prior to first mitotic cycle completion measured 2.5 to 5.5 hrs post-fertilization; type: functional
Method in brief: (§1)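 Fertilized eggs are exposed 8–20 min after fertilization to 2-fold decreasing concentrations. Stocks are 10 mM in DMSO, then diluted 10-fold in 95% EtOH; final DMSO is at most 0.05% and EtOH at most 1%. Embryos are kept as a monolayer, up to 2000 embryos/mL, in filtered seawater at room temperature. The value is the threshold concentration giving cleavage alteration, embryo death before hatching or full mitotic arrest. Duplicates were run.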

SF-268 = assay: Growth inhibition of human SF268 cells after 48 hrs by SRB assay; type: functional; conditions: SF-268, 48 h
OVCAR-3 = assay: Growth inhibition of human OVCAR3 cells after 48 hrs by SRB assay; type: functional; conditions: OVCAR-3, 48 h
[9] = Growth inhibition of human HOP92 cells after 48 hrs by SRB assay; type: functional; conditions: HOP-92, 48 h
Paracentrotus lividus [10] = assay: Antimitotic activity against sea urchin embryo model assessed as cleavage alteration of fertilized egg compound treated at 8 to 20 mins post-fertilization and 45 to 55 mins prior to first mitotic cycle completion measured 2.5 to 5.5 hrs post-fertilization; type: functional; method in brief: as §1
MDA-MB-468 = assay: Growth inhibition of human MDA-MB-468 cells after 48 hrs by SRB assay; type: functional; conditions: MDA-MB-468, 48 h
HT-29 = assay: Growth inhibition of human HT-29 cells after 48 hrs by SRB assay; type: functional; conditions: HT-29, 48 h
T47D = assay: Growth inhibition of human T47D cells after 48 hrs by SRB assay; type: functional
IGROV-1 = assay: Growth inhibition of human IGROV1 cells after 48 hrs by SRB assay; type: functional; conditions: IGROV-1, 48 h
A549 = assay: Growth inhibition of human A549 cells after 48 hrs by SRB assay; type: functional; conditions: A549, 48 h
MOLT-4 = assay: Growth inhibition of human MOLT4 cells after 48 hrs by SRB assay; type: functional; conditions: MOLT-4, 48 h
U-251 = assay: Growth inhibition of human U251 cells after 48 hrs by SRB assay; type: functional; conditions: U-251, 48 h
RPMI-8226 = assay: Growth inhibition of human RPMI8226 cells after 48 hrs by SRB assay; type: functional; conditions: RPMI-8226, 48 h
[11] = Growth inhibition of human OVCAR4 cells after 48 hrs by SRB assay; type: functional; conditions: OVCAR-4, 48 h
A498 = assay: Growth inhibition of human A498 cells after 48 hrs by SRB assay; type: functional; conditions: A498, 48 h
OVCAR-8 = assay: Growth inhibition of human OVCAR8 cells after 48 hrs by SRB assay; type: functional; conditions: OVCAR-8, 48 h
NCI-H226 = assay: Growth inhibition of human NCI-H226 cells after 48 hrs by SRB assay; type: functional; conditions: NCI-H226, 48 h
SK-MEL-5 = assay: Growth inhibition of human SK-MEL-5 cells after 48 hrs by SRB assay; type: functional; conditions: SK-MEL-5, 48 h
CAKI-1 = assay: Growth inhibition of human CAKI-1 cells after 48 hrs by SRB assay; type: functional; conditions: CAKI-1, 48 h

**Q.** With COc1ccc(-c2nn[nH]c2-c2cc(OC)c(OC)c(OC)c2)cc1 as the compound, how does the GI50 (NCI-H23) read?
**A.** < 10 nM

**Q.** And the GI50 (SW-620)?
**A.** < 10 nM

**Q.** And the EC (Paracentrotus lividus [1])?
**A.** 0.1 µM

**Q.** What about the GI50 [2] of the same compound?
**A.** < 10 nM

**Q.** And the GI50 (LOX IMVI)?
**A.** < 10 nM

**Q.** And the GI50 [3]?
**A.** < 10 nM

**Q.** And the GI50 (NCI-H460)?
**A.** < 10 nM

**Q.** What about the GI50 (SNB-75) of the same compound?
**A.** < 10 nM

**Q.** What about the GI50 (SR) of the same compound?
**A.** < 10 nM

**Q.** What about the GI50 (SK-MEL-2) of the same compound?
**A.** < 10 nM

**Q.** What about the GI50 (ACHN) of the same compound?
**A.** 15 nM

**Q.** And the GI50 (SF-295)?
**A.** < 10 nM

**Q.** What about the GI50 (SN12C) of the same compound?
**A.** < 10 nM

**Q.** What about the GI50 (HCT-15) of the same compound?
**A.** < 10 nM

**Q.** And the GI50 [4]?
**A.** < 10 nM

**Q.** What about the GI50 (MDA-MB-231) of the same compound?
**A.** < 10 nM

**Q.** And the GI50 (HCT-116)?
**A.** < 10 nM

**Q.** And the GI50 [5]?
**A.** < 10 nM

**Q.** What about the GI50 (SK-OV-3) of the same compound?
**A.** < 10 nM

**Q.** And the GI50 (COLO 205)?
**A.** 33 nM

**Q.** What about the GI50 [6] of the same compound?
**A.** < 10 nM

**Q.** And the GI50 (UACC-62)?
**A.** < 10 nM

**Q.** And the GI50 (BT-549)?
**A.** < 10 nM

**Q.** And the GI50 (MDA-MB-435)?
**A.** < 10 nM

**Q.** What about the GI50 (SNB-19) of the same compound?
**A.** < 10 nM

**Q.** What about the GI50 (TK-10) of the same compound?
**A.** < 10 nM

**Q.** And the GI50 (PC-3)?
**A.** 43 nM

**Q.** What about the GI50 [7] of the same compound?
**A.** < 10 nM

**Q.** And the EC (Paracentrotus lividus [8])?
**A.** 0.02 µM

**Q.** And the GI50 (SF-268)?
**A.** 21 nM

**Q.** And the GI50 (OVCAR-3)?
**A.** < 10 nM

**Q.** What about the GI50 [9] of the same compound?
**A.** < 10 nM

**Q.** What about the EC (Paracentrotus lividus [10]) of the same compound?
**A.** 0.005 µM

**Q.** And the GI50 (MDA-MB-468)?
**A.** < 10 nM

**Q.** What about the GI50 (HT-29) of the same compound?
**A.** < 10 nM

**Q.** What about the GI50 (T47D) of the same compound?
**A.** 2660 nM

**Q.** And the GI50 (IGROV-1)?
**A.** < 10 nM

**Q.** What about the GI50 (A549) of the same compound?
**A.** < 10 nM

**Q.** What about the GI50 (MOLT-4) of the same compound?
**A.** 12 nM

**Q.** What about the GI50 (U-251) of the same compound?
**A.** < 10 nM

**Q.** What about the GI50 (RPMI-8226) of the same compound?
**A.** < 10 nM

**Q.** What about the GI50 [11] of the same compound?
**A.** < 10 nM

**Q.** What about the GI50 (A498) of the same compound?
**A.** < 10 nM

**Q.** And the GI50 (OVCAR-8)?
**A.** < 10 nM

**Q.** What about the GI50 (NCI-H226) of the same compound?
**A.** 51 nM

**Q.** What about the GI50 (SK-MEL-5) of the same compound?
**A.** < 10 nM

**Q.** And the GI50 (CAKI-1)?
**A.** < 10 nM

**Q.** Which results are given for COc1ccc(-c2nn[nH]c2-c2cc(OC)c3c(c2OC)OCO3)cc1?
**A.** GI50 (NCI-H23): 1000 nM; GI50 (SW-620): 385 nM; EC (Paracentrotus lividus [1]): >5 µM; GI50 [2]: 1350 nM; GI50 (LOX IMVI): 547 nM; GI50 [3]: 1110 nM; GI50 (NCI-H460): 409 nM; GI50 (SNB-75): 437 nM; GI50 (SR): 304 nM; GI50 (SK-MEL-2): 326 nM; GI50 (ACHN): 6790 nM; GI50 (SF-295): 356 nM; GI50 (SN12C): 4670 nM; GI50 (HCT-15): 454 nM; GI50 [4]: 296 nM; GI50 (MDA-MB-231): 1130 nM; GI50 (HCT-116): 353 nM; GI50 [5]: 909 nM; GI50 (SK-OV-3): 854 nM; GI50 (COLO 205): 884 nM; GI50 [6]: 595 nM; GI50 (UACC-62): 420 nM; GI50 (BT-549): 345 nM; GI50 (MDA-MB-435): 193 nM; GI50 (SNB-19): 1800 nM; GI50 (TK-10): 6370 nM; GI50 (PC-3): 1930 nM; GI50 [7]: 2790 nM; EC (Paracentrotus lividus [8]): >4 µM; GI50 (SF-268): 4020 nM; GI50 (OVCAR-3): 363 nM; GI50 [9]: 500 nM; EC (Paracentrotus lividus [10]): 0.5 µM; GI50 (MDA-MB-468): 218 nM; GI50 (HT-29): 376 nM; GI50 (T47D): 716 nM; GI50 (IGROV-1): 720 nM; GI50 (A549): 532 nM; GI50 (MOLT-4): 529 nM; GI50 (U-251): 362 nM; GI50 (RPMI-8226): 816 nM; GI50 [11]: 4680 nM; GI50 (A498): 353 nM; GI50 (OVCAR-8): 1320 nM; GI50 (NCI-H226): 15200 nM; GI50 (SK-MEL-5): 343 nM; GI50 (CAKI-1): 762 nM
